Assay results taken from ChEMBL document CHEMBL6083209, “Pyridazinone-based derivatives as anticancer agents endowed with anti-microbial activity: molecular design, synthesis, and biological investigation” (RSC Med Chem, 2024).
≈ marks a conversion by molar mass, not a printed value. Calls of active or inactive are those of the source. The rule behind the calls is not given here.

Experiments:
Candida albicans = assay: Antimicrobial activity against Candida albicans ATCC 10231 by broth microdilution method
Staphylococcus aureus [1] = assay: Antimicrobial activity against Staphylococcus aureus ATCC 29213 by broth microdilution method
Escherichia coli = assay: Antimicrobial activity against Escherichia coli ATCC 25922 by broth microdilution method
Staphylococcus aureus [2] = assay: Antimicrobial activity against Staphylococcus aureus; assay type: functional
A549 = assay: Downregulation of Bcl-2 gene expression in human A549 cells by qRT-PCR analysis; assay type: functional, cell-based
Procedure, shortened: (§1)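 A549/ATCC cells treated, total RNA DNase-treated and checked by 260/280 ratio (1.8–2.1). Reverse transcription with oligo-dT and MuLV RT: 25 °C 10 min, 42 °C 1 h, 99 °C 5 min. qPCR of 40 cycles (95 °C 15 s, 55 °C 30 s, 72 °C 30 s) followed by melt curve. Relative expression by the 2−ΔΔCT method, mean ± SEM.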

[3] = Upregulation of p53 gene expression in human A549 cells assessed as fold increase by qRT-PCR analysis; assay type: functional
Procedure, shortened: as §1

[4] = Upregulation of Bax gene expression in human A549 cells assessed as fold increase by qRT-PCR analysis; assay type: functional
Procedure, shortened: as §1

KM12 = assay: Antiproliferative activity against human KM12 cells assessed as growth inhibition at 10 uM incubated for 48 hrs by SRB method; assay type: functional; conditions: read-out: GI
Procedure, shortened: (§2)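 NCI-60 one-dose screen at 10 μM. Cells were grown in RPMI 1640 with 5% FBS and 2 mM L-glutamine and plated at 5000–40 000 cells/well for 24 h. Drug exposure was 48 h at 37 °C, 5% CO2. Cells were fixed with TCA, stained with 0.4% SRB and read at 515 nm. Growth is expressed as percent of untreated control and time-zero plates.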

K562 = assay: Antiproliferative activity against human K562 cells assessed as growth inhibition at 10 uM incubated for 48 hrs by SRB method; assay type: functional; conditions: K562, read-out: GI
Procedure, shortened: as §2

OVCAR-3 = assay: Antiproliferative activity against human OVCAR-3 cells assessed as growth inhibition at 10 uM incubated for 48 hrs by SRB method; assay type: functional; conditions: read-out: GI
Procedure, shortened: as §2

MCF7 = assay: Antiproliferative activity against human MCF7 cells assessed as growth inhibition at 10 uM incubated for 48 hrs by SRB method; assay type: functional; conditions: read-out: GI
Procedure, shortened: as §2

PC-3 = assay: Antiproliferative activity against human PC-3 cells assessed as growth inhibition at 10 uM incubated for 48 hrs by SRB method; assay type: functional; conditions: PC-3, read-out: GI
Procedure, shortened: as §2

SF-295 = assay: Antiproliferative activity against human SF-295 cells assessed as growth inhibition at 10 uM incubated for 48 hrs by SRB method; assay type: functional; conditions: read-out: GI
Procedure, shortened: as §2

T47D = assay: Antiproliferative activity against human T47D cells assessed as growth inhibition at 10 uM incubated for 48 hrs by SRB method; assay type: functional; conditions: read-out: GI
Procedure, shortened: as §2

NCI-H522 = assay: Antiproliferative activity against human NCI-H522 cells assessed as growth inhibition at 10 uM incubated for 48 hrs by SRB method; assay type: functional; conditions: NCI-H522, read-out: GI
Procedure, shortened: as §2

RPMI-8226 = assay: Antiproliferative activity against human RPMI-8226 cells assessed as growth inhibition at 10 uM incubated for 48 hrs by SRB method; assay type: functional; conditions: RPMI-8226, read-out: GI
Procedure, shortened: as §2

CCRF-CEM = assay: Antiproliferative activity against human CCRF-CEM cells assessed as growth inhibition at 10 uM incubated for 48 hrs by SRB method; assay type: functional; conditions: read-out: GI
Procedure, shortened: as §2

SMILES | MIC (Candida albicans) [µg/mL] | MIC (Staphylococcus aureus [1]) [µg/mL] | MIC (Escherichia coli) [µg/mL] | also measured
O=C1CCC(c2ccc(NC(=S)NC(=O)c3ccccc3)cc2)=NN1 | 512 (≈ 1450 µM) | 512 (≈ 1450 µM) | 256 (≈ 726 µM) | 
N#Cc1ccc(Oc2ccc3cccc(NC(=O)Nc4ccc(Cl)c(C(F)(F)F)c4)c3c2)cc1 |  |  |  | MIC (Staphylococcus aureus [2]): 1 µg/mL (≈ 2.08 µM)
O=C(NC(=S)Nc1ccc(-c2ccc(=O)[nH]n2)cc1)c1ccccc1 | 512 (≈ 1460 µM) | 256 (≈ 731 µM) | 256 (≈ 731 µM) | 
O=C(NC(=S)Nc1ccc(-c2ccc(=O)[nH]n2)cc1)c1ccc(Br)cc1 | 512 (≈ 1190 µM) | 128 (≈ 298 µM) | 128 (≈ 298 µM) | 
COc1cccc2c1C(=O)c1c(O)c3c(c(O)c1C2=O)C[C@@](O)(C(=O)CO)C[C@@H]3O[C@H]1C[C@H](N)[C@H](O)[C@H](C)O1 [DOXORUBICIN] |  |  |  | Activity (A549): Active; fold change (FC) [3]: 3; fold change (FC) [4]: 3
CC(=O)N1CCN(c2ccc(OCC3COC(Cn4ccnc4)(c4ccc(Cl)cc4Cl)O3)cc2)CC1 (centres undefined) [KETOCONAZOLE] | 2 (≈ 3.76 µM) |  |  | 
O=C(NC(=S)Nc1ccc(-c2ccc(=O)[nH]n2)cc1)c1ccc(F)cc1 | 512 (≈ 1390 µM) | 256 (≈ 695 µM) | 256 (≈ 695 µM) | 
O=C(Nc1ccc(-c2ccc(=O)[nH]n2)cc1)Nc1cccc(Br)c1 | > 1020 | 128 (≈ 332 µM) | 512 (≈ 1330 µM) | 
O=C(Nc1ccc(-c2ccc(=O)[nH]n2)cc1)Nc1cccc(Cl)c1 | > 1020 | 256 (≈ 751 µM) | > 1020 | inhibition of growth at 10 µM (KM12): 66.4%; inhibition of growth at 10 µM (K562): 68.4%; inhibition of growth at 10 µM (OVCAR-3): 62.2%; inhibition of growth at 10 µM (MCF7): 64%; inhibition of growth at 10 µM (PC-3): 68%; inhibition of growth at 10 µM (SF-295): 72.7%; inhibition of growth at 10 µM (T47D): 74.7%; inhibition of growth at 10 µM (NCI-H522): 73.5%; inhibition of growth at 10 µM (RPMI-8226): 73.5%; inhibition of growth at 10 µM (CCRF-CEM): 72.9%
O=C(NC(=S)Nc1ccc(-c2ccc(=O)[nH]n2)cc1)c1ccc([N+](=O)[O-])cc1 | 512 (≈ 1290 µM) | > 1020 | > 1020 | 
N#Cc1ccc(Oc2cccc(NC(=O)Nc3ccc(Cl)c(C(F)(F)F)c3)c2)c(F)c1 |  |  |  | MIC (Staphylococcus aureus [2]): 0.5 µg/mL (≈ 1.11 µM)
O=C(Nc1ccc(F)cc1)Nc1ccc(-c2ccc(=O)[nH]n2)cc1 | > 1020 | 256 (≈ 789 µM) | 256 (≈ 789 µM) | 
O=C(Nc1ccc(Cl)c(C(F)(F)F)c1)C(CCl)C(=O)Nc1ccc(Cl)c(C(F)(F)F)c1 |  |  |  | MIC (Staphylococcus aureus [2]): 0.5 µg/mL (≈ 0.985 µM)
O=c1ccc(/C=C/c2ccc(NS(=O)(=O)c3ccc(Cl)c(Cl)c3)cc2)n[nH]1 | 512 (≈ 1210 µM) | 512 (≈ 1210 µM) | 512 (≈ 1210 µM) | 
O=C1CCC(c2ccc(NC(=S)NC(=O)c3ccc([N+](=O)[O-])cc3)cc2)=NN1 | 512 (≈ 1290 µM) | 512 (≈ 1290 µM) | 256 (≈ 644 µM) | 

Now from value to molecule, other results behind:

MIC (Candida albicans) [µg/mL] | MIC (Staphylococcus aureus [1]) [µg/mL] | MIC (Escherichia coli) [µg/mL] | SMILES | also measured
512 (≈ 1330 µM) | 256 (≈ 665 µM) | 512 (≈ 1330 µM) | O=C(NC(=S)Nc1ccc(-c2ccc(=O)[nH]n2)cc1)c1ccc(Cl)cc1 | 
16 (≈ 44.8 µM) | 128 (≈ 359 µM) | 256 (≈ 717 µM) | O=c1ccc(-c2ccc(NC(=S)Nc3cccc(Cl)c3)cc2)n[nH]1 | 
64 (≈ 150 µM) | 128 (≈ 301 µM) | 256 (≈ 601 µM) | O=c1ccc(-c2ccc(NC(=S)Nc3c(Cl)cc(Cl)cc3Cl)cc2)n[nH]1 | 
256 (≈ 708 µM) | 256 (≈ 708 µM) | 1020 (≈ 2830 µM) | O=c1ccc(-c2ccc(NS(=O)(=O)c3cccc(Cl)c3)cc2)n[nH]1 | 
64 (≈ 158 µM) | 512 (≈ 1260 µM) | 256 (≈ 630 µM) | O=c1ccc(-c2ccc(NS(=O)(=O)c3cccc(Br)c3)cc2)n[nH]1 | 
32 (≈ 79.7 µM) | 128 (≈ 319 µM) | 1020 (≈ 2550 µM) | O=c1ccc(-c2ccc(NC(=S)Nc3cccc(Br)c3)cc2)n[nH]1 | 
256 (≈ 708 µM) | 128 (≈ 354 µM) | 256 (≈ 708 µM) | O=c1ccc(-c2ccc(NS(=O)(=O)c3ccc(Cl)cc3)cc2)n[nH]1 | 
256 (≈ 646 µM) | 512 (≈ 1290 µM) | 1020 (≈ 2580 µM) | O=c1ccc(-c2ccc(NS(=O)(=O)c3ccc(Cl)c(Cl)c3)cc2)n[nH]1 | 
64 (≈ 188 µM) | 512 (≈ 1500 µM) | > 1020 | O=c1ccc(-c2ccc(NC(=S)Nc3cccc(F)c3)cc2)n[nH]1 | 
